ChEMBL document CHEMBL3612040, “Discovery of Selective Small Molecule Inhibitors of Monoacylglycerol Acyltransferase 3” (J Med Chem, 2015)
pIC50: −log10 of the molar value.

Experiments:
[1] = Intrinsic clearance in human liver microsomes; format: ADME; conditions: read-out: CLH
[2] = Apparent permeability in RRCK cells; format: ADME, cell-based, Canis lupus familiaris, MDCKII-LE; conditions: dog, MDCK
[3] = Lipophilicity, logD of the compound at pH 7.4; format: physicochemical; conditions: buffer
How it was run: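 Shake-flask octanol:water partition at pH 7.4, with MS analysis of samples.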

[4] = target: T1, Diacylglycerol O-acyltransferase 2 (Homo sapiens, UniProt Q96PD7); test: Inhibition of DGAT2 (unknown origin) using [1-14C]decanoyl-CoA and didecanoyl-sn-glycerol substrates incubated for 40 mins
T1 sequence (Q96PD7 whole entry): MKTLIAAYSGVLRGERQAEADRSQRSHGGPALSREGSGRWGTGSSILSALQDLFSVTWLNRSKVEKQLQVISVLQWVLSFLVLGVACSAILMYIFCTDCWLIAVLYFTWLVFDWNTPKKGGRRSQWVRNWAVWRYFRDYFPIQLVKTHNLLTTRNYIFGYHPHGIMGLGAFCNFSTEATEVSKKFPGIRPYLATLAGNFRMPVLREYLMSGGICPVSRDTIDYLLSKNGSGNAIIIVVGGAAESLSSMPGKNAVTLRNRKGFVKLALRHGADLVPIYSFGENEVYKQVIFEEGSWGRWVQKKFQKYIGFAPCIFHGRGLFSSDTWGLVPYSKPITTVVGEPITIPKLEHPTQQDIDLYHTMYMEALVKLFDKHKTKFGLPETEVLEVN
How it was run: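 DGAT2 membrane fraction (0.01 mg/mL) in 100 mM Hepes-NaOH pH 7.4, 20 mM MgCl2, 200 nM MAFP. Compound first held 20 min with 0.04% fatty-acid-free BSA, then preincubated 120 min at RT with enzyme. Started with 30 µM [1-14C]decanoyl-CoA and 125 µM 1,2-didecanoyl-sn-glycerol; ran 40 min at RT, acid-stopped. Labelled TAG read by scintillation after phase partitioning.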

CYP2C9 = CYP2C9 (Homo sapiens, UniProt P11712); test: Inhibition of CYP2C9 (unknown origin) at 3 uM; format: ADME
CYP2C9, sequence (P11712 whole entry): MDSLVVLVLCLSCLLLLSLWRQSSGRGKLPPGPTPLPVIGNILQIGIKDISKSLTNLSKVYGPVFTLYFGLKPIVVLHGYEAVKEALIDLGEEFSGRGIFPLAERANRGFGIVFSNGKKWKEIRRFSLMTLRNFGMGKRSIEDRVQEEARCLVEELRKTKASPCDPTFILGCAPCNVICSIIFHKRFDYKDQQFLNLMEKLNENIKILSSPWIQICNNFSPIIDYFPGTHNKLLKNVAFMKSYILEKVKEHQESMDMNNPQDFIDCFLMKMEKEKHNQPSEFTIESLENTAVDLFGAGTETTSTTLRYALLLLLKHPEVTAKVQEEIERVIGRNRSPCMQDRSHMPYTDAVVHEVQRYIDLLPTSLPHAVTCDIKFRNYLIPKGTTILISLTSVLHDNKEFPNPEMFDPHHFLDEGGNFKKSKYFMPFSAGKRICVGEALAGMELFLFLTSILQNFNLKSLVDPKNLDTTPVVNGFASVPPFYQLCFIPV

CYP2C8 = target: T2, CYP2C8 (Homo sapiens, UniProt P10632); test: Inhibition of CYP2C8 (unknown origin) at 3 uM; format: ADME
T2 sequence (P10632 whole entry): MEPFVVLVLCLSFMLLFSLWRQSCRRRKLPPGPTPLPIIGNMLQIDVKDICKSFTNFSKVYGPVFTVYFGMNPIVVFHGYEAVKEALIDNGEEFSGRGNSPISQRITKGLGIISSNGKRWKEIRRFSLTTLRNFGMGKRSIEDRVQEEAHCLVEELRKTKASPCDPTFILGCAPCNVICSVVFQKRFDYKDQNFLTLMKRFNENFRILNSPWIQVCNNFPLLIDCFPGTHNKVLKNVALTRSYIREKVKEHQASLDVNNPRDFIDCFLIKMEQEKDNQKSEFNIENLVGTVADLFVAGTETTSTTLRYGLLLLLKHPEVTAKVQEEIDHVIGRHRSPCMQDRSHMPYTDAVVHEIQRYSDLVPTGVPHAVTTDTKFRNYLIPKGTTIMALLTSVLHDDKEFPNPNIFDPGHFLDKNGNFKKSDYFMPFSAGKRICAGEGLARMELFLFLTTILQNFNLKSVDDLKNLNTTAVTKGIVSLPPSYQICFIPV

[5] = target: T3, Diacylglycerol O-acyltransferase 1 (Homo sapiens, UniProt O75907); test: Inhibition of DGAT1 (unknown origin) assessed as effect on incorporation of [1-14C]decanoyl moiety into TG using [1-14C]decanoyl-CoA and 1,2-didecanoyl-sn-glycerol as substrates
T3 sequence (O75907 whole entry): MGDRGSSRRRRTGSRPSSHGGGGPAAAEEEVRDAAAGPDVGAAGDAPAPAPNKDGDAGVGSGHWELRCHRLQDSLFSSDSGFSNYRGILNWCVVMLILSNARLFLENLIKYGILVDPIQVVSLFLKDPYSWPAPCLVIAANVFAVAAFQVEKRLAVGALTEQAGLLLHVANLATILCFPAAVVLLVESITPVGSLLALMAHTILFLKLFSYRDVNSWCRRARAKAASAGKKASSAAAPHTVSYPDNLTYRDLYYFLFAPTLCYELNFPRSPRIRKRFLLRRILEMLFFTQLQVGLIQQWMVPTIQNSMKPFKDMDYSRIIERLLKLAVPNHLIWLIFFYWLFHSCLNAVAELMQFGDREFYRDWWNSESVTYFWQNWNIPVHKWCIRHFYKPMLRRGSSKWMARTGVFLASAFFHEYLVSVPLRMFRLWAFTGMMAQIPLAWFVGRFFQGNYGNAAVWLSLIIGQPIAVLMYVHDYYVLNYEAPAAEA

COc1cccc(CC(=O)N2Cc3ccc(S(=O)(=O)Nc4cnn(C(C)C)n4)cc3C2)c1
microsomal CLint [1]: < 8 µL/min/mg
Papp [2]: 25 ×10⁻⁶ cm/s
logD [3]: 1.4

COc1cccc(CC(=O)N2Cc3ccc(S(=O)(=O)N(C)CCc4cccc(F)c4)cc3C2)c1
microsomal CLint [1]: > 320 µL/min/mg
Papp [2]: 4 ×10⁻⁶ cm/s
logD [3]: 3.9

COc1cccc(CC(=O)N2Cc3ccc(S(=O)(=O)NCCc4cccc(F)c4)cc3C2)c1
pIC50 [4]: < 4.40
microsomal CLint [1]: > 320 µL/min/mg
inhibition at 3 µM (CYP2C9): 35%
inhibition at 3 µM (CYP2C8): 29%
pIC50 [5]: 4.51
Papp [2]: 8 ×10⁻⁶ cm/s
logD [3]: 3.6

COc1cccc(CC(=O)N2Cc3ccc(S(=O)(=O)Nc4cnn(-c5ccc(F)cc5)n4)cc3C2)c1
microsomal CLint [1]: 13 µL/min/mg
inhibition at 3 µM (CYP2C9): 95%
inhibition at 3 µM (CYP2C8): 62%
Papp [2]: 6 ×10⁻⁶ cm/s
logD [3]: 2.5

COc1cccc(CC(=O)N2Cc3ccc(S(=O)(=O)Nc4cnn(C5CC(F)(F)C5)n4)cc3C2)c1
microsomal CLint [1]: < 8 µL/min/mg
Papp [2]: 7 ×10⁻⁶ cm/s
logD [3]: 1.5
